Assay outcomes: PubChem, The Scripps Research Institute Molecular Screening Center
Sampled rows, rich in hits. Any-hit rate of the full collection: about 3.1%.
UHRF1 MBD2 ctr: UHRF1 methylated DNA binding inhibitors, primary screen, counter-screen for MBD2 inhibitor project, biochemical, TR-FRET, human UHRF1, single concentration. 370,000 compounds, 0.75% hits. inhibition, % at 4.4 µM. E3 ubiquitin-protein ligase UHRF1 (Homo sapiens), Q96T88. AID 687016, 2013. UHRF1 binding to methylated oligo; in the data active means inhibition above about 21%;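 further: UHRF1 SRA domain binding a hemimethylated CpG hairpin DNA probe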
ABHD5-PLIN5 inh: ABHD5-PLIN5 interaction inhibitors, primary screen, cell lysate, split luciferase complementation, luminescence; Split G. princeps luciferase complementation, 4 h; inhibition, % at 4 µM; 360,000 compounds, 0.78% hits;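 active means inhibition above the mean inhibition across every tested compound plus 3 SD, cut at about 22% in these data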
MBD2 inh: inhibitors of MBD2 binding to methylated DNA, primary screen, biochemical, TR-FRET, DNA-binding domain, human; MBD2 binding to methylated oligonucleotide; inhibition, % at 4.4 µM; 370,000 compounds, 0.31% hits; in the data active means inhibition above about 13%
LEDGF integ inh: blockers of LEDGF/p75-dependent integrase strand transfer – biochemical, TR-FRET, high throughput, primary screen; inhibition, % at 3.7 µM; 370,000 compounds, 0.64% hits; TR-FRET IN-LEDGF/p75 DNA integration, Eu/Cy5; HIV-1 integrase (with human LEDGF/p75);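 active means inhibition above the screen-wide mean plus 3 SD, cut at about 13% in these data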;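 further: signal is the Cy5 over europium emission ratio at 671 and 618 nm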
RBBP9 inhibitor: human RBBP9 inhibitors, primary screen, biochemical, fluorescence polarization, FP-Rh probe, HTS. Serine hydrolase RBBP9 (Homo sapiens), O75884. inhibition, % at 7.94 µM. 220,000 compounds, 0.2% hits. AID 1515, 2009. recombinant RBBP9;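 active means inhibition above the campaign mean of all tested compounds plus 3 SD, cut at about 14% in these data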
Target sequence (O75884 whole entry, looked up): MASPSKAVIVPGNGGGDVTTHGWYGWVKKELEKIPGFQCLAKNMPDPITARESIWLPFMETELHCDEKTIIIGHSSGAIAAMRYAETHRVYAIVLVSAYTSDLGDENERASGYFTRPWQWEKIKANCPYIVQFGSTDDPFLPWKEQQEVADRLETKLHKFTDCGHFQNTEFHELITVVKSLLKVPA
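Measured by: FP readout at 525/598 nm; material: recombinant human RBBP9; also added: Serine-hydrolase probe FP-Rh, 375 nM pre-mixing; medium: Tris buffer pH 8.0, NaCl, Pluronic; replication: one well per compound; doses: one concentration, 7.94 µM nominal, 0.794% DMSO; timing: preincubation 30 min plus labeling 45 min at 25 °C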
PRMT1 FP inh: PRMT1 methyltransferase inhibitors, primary screen, biochemical, fluorescence polarization | inhibition, % at 2.79 µM | AID 652257, 2013 | recombinant PRMT1, activity-based probe fluorescence polarization | Protein arginine N-methyltransferase 1 (Homo sapiens), Q99873 | 370,000 compounds, 1.3% hits;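 active means inhibition above about 21% made by adding two undisclosed values, limit read from the data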
Target sequence (Q99873 whole entry, looked up): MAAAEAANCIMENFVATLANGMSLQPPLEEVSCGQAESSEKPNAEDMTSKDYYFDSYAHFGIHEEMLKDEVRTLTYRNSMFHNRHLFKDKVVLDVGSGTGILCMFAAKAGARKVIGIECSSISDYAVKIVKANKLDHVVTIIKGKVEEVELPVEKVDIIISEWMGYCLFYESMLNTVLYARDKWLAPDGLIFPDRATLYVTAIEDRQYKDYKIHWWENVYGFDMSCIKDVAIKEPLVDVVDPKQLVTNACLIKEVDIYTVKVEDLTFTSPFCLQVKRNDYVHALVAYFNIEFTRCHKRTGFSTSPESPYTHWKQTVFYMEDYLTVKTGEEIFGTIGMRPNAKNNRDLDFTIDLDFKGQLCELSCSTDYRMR
ABHD5-PLIN5 conf: ABHD5-PLIN5 interaction inhibitors, confirmation, biochemical, luminescence. AID 651612, 2012. shares compounds with ABHD5-PLIN5 inh. 2,200 compounds, 67% hits. inhibition, % at 4 µM; in the data active means inhibition above about 23%
HNF4 split-luc: HNF4 dimerization inhibitors, counter-screen for ABHD5-PLIN5 interaction inhibitor project, biochemical, split-luciferase complementation, luminescence | shares compounds with ABHD5-PLIN5 inh | inhibition, % at 4 µM | 2,200 compounds, 77% hits;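 active means mean inhibition across replicate wells exceeding the computed hit threshold, cut at about 13% in these data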;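 further: light from luciferase halves that rejoin when HNF4 fusion proteins dimerize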
PRMT1 inh conf: PRMT1 methyltransferase inhibitors, confirmation, biochemical, fluorescence polarization, triplicate. shares compounds with PRMT1 FP inh. recombinant His-PRMT1, activity-based probe fluorescence polarization. inhibition, % at 2.79 µM. 3,300 compounds, 42% hits;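 active means mean inhibition across replicates above the hit cutoff derived for the earlier primary screen, cut at about 22% in these data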
Hits are given with their value.

`CC(=Nc1ccc(Cl)cc1N)c1c(O)cc(C)oc1=O` gave UHRF1 MBD2 ctr inactive, MBD2 inh inactive, LEDGF integ inh inactive and PRMT1 FP inh inactive.
Screening N#Cc1c([N+](=O)[O-])cc([N+](=O)[O-])cc1S(=O)(=O)Cc1ccccc1 returned UHRF1 MBD2 ctr inactive, ABHD5-PLIN5 inh 36.2, MBD2 inh inactive, LEDGF integ inh inactive, PRMT1 FP inh 72.2, ABHD5-PLIN5 conf 63.8, HNF4 split-luc 94.9 and PRMT1 inh conf 60.9.
Screening CCCCC[C@H](C)N1C[C@H](COCc2ccccc2)Oc2cc(N3CC[C@@H](N(C)C)C3)ccc2S1(=O)=O returned UHRF1 MBD2 ctr inactive, ABHD5-PLIN5 inh inactive, MBD2 inh inactive, LEDGF integ inh inactive and PRMT1 FP inh inactive.
`C=CCOc1ccc(/C=C\c2nc(O)c([N+](=O)[O-])c(=O)[nH]2)cc1OC` gave ABHD5-PLIN5 inh inactive.
For CCCC1CCC2(CCCN2CCOC(=S)NCc2cccc(C)c2)CC1 (stereo not drawn) the results were UHRF1 MBD2 ctr inactive, MBD2 inh inactive, LEDGF integ inh inactive and PRMT1 FP inh inactive.
Screening O=C(NC1CCCCC1)C(c1cccc2ccccc12)n1c(=O)c(-c2ccco2)nc2ccccc21 (stereo not drawn) returned UHRF1 MBD2 ctr inactive, ABHD5-PLIN5 inh 87, MBD2 inh inactive, LEDGF integ inh inactive, PRMT1 FP inh 29, ABHD5-PLIN5 conf 85, HNF4 split-luc inactive and PRMT1 inh conf inactive.
For CCOC(=O)N[C@H](C(=O)N1CCC[C@H]1C(=O)NCCc1ccccc1Cl)C1CCCCC1 the results were UHRF1 MBD2 ctr inactive, MBD2 inh inactive, LEDGF integ inh inactive and PRMT1 FP inh inactive.
For CN(C)CC1CC/C(=C\c2ccc(O)cc2)C1=O (stereo not drawn) the results were UHRF1 MBD2 ctr inactive, ABHD5-PLIN5 inh 91.9, MBD2 inh inactive, LEDGF integ inh inactive, PRMT1 FP inh 53.4, ABHD5-PLIN5 conf 93.4, HNF4 split-luc 106.6 and PRMT1 inh conf 45.1.
For O=C1N(Cc2ccccc2)CC2(Br)COCOC12O (stereo not drawn) the results were UHRF1 MBD2 ctr inactive, ABHD5-PLIN5 inh 39, MBD2 inh inactive, LEDGF integ inh inactive, PRMT1 FP inh 90, ABHD5-PLIN5 conf 93, HNF4 split-luc 102 and PRMT1 inh conf 91.
`CCCC(=O)OCCNc1cc(Sc2nccn2C)c2nonc2c1[N+](=O)[O-]` gave UHRF1 MBD2 ctr inactive, ABHD5-PLIN5 inh 28, MBD2 inh inactive, LEDGF integ inh inactive, RBBP9 inhibitor inactive, PRMT1 FP inh 72, ABHD5-PLIN5 conf 56, HNF4 split-luc 109 and PRMT1 inh conf 40.
C=CCOC(=O)/C=C/C(=O)NC(N)=O was read as UHRF1 MBD2 ctr inactive, ABHD5-PLIN5 inh 35.4, MBD2 inh inactive, LEDGF integ inh inactive, RBBP9 inhibitor inactive, PRMT1 FP inh 76.5, ABHD5-PLIN5 conf 56.8, HNF4 split-luc 54.9 and PRMT1 inh conf 69.2.
Screening O=C1C=CC(=O)N1c1ccc2c(c1)Cc1cc(F)ccc1-2 returned UHRF1 MBD2 ctr inactive, ABHD5-PLIN5 inh 26.0, MBD2 inh inactive, LEDGF integ inh inactive, PRMT1 FP inh 86.7, ABHD5-PLIN5 conf 41.6, HNF4 split-luc 70.6 and PRMT1 inh conf 82.9.
CC(=O)Nc1ccc2c(c1)Cc1cc(N3C(=O)C=CC3=O)ccc1-2 was read as UHRF1 MBD2 ctr inactive, ABHD5-PLIN5 inh 35.2, MBD2 inh inactive, LEDGF integ inh inactive, PRMT1 FP inh 91.2, ABHD5-PLIN5 conf 45.3, HNF4 split-luc 104.3 and PRMT1 inh conf 95.0.
COC(=O)[C@]12C[C@H](CC(=O)N3CCCCC3)C(=O)N(Cc3cccc4ccccc34)C1=C[C@H](C1CCCC1)O[C@@H]2C was read as UHRF1 MBD2 ctr inactive, MBD2 inh inactive, LEDGF integ inh inactive and PRMT1 FP inh inactive.
For CC(C)CSC1=NSC2=NC(=O)/C(=C\c3coc4ccccc4c3=O)C(=N)N12 the results were UHRF1 MBD2 ctr inactive, ABHD5-PLIN5 inh inactive, MBD2 inh inactive, LEDGF integ inh inactive, RBBP9 inhibitor inactive and PRMT1 FP inh inactive.
Screening CN(Cc1ccccc1Cl)C(=O)CN1C(=O)C2(OCCCO2)c2ccccc21 returned UHRF1 MBD2 ctr inactive, MBD2 inh inactive, LEDGF integ inh inactive and PRMT1 FP inh inactive.
Screening CCC(=O)OCCNc1cc(Sc2nc3ccccc3[nH]2)c2nonc2c1[N+](=O)[O-] returned UHRF1 MBD2 ctr inactive, ABHD5-PLIN5 inh 43, MBD2 inh inactive, LEDGF integ inh inactive, RBBP9 inhibitor inactive, PRMT1 FP inh 84, ABHD5-PLIN5 conf 63, HNF4 split-luc 111 and PRMT1 inh conf 76.
For O=S(=O)(/C=C/C=C/S(=O)(=O)c1ccccc1)c1ccccc1 the results were UHRF1 MBD2 ctr inactive, ABHD5-PLIN5 inh 90, MBD2 inh inactive, LEDGF integ inh inactive, PRMT1 FP inh 25, ABHD5-PLIN5 conf 91, HNF4 split-luc 111 and PRMT1 inh conf 28.
Cc1ccc(SC(CC(=O)c2ccc(C)cc2)C(=O)O)cc1 (stereo not drawn) was read as UHRF1 MBD2 ctr inactive, ABHD5-PLIN5 inh 69.0, MBD2 inh inactive, LEDGF integ inh inactive, RBBP9 inhibitor inactive, PRMT1 FP inh 59.3, ABHD5-PLIN5 conf 29.1, HNF4 split-luc 73.1 and PRMT1 inh conf 68.9.
Screening O=c1c2ccccc2sn1-c1ccc(Cl)cc1 returned UHRF1 MBD2 ctr inactive, ABHD5-PLIN5 inh 48.1, MBD2 inh inactive, LEDGF integ inh inactive, PRMT1 FP inh 89.7, ABHD5-PLIN5 conf 75.9, HNF4 split-luc 117.5 and PRMT1 inh conf 86.0.
Screening Cc1oc(=O)c(NC(=O)c2cccc(Cl)c2)cc1C(=O)c1ccccc1 returned UHRF1 MBD2 ctr inactive, ABHD5-PLIN5 inh 34.3, MBD2 inh inactive, LEDGF integ inh inactive, RBBP9 inhibitor inactive, PRMT1 FP inh 51.5, ABHD5-PLIN5 conf inactive, HNF4 split-luc 100.2 and PRMT1 inh conf 24.0.
